{"source": "ChEMBL document CHEMBL4513216", "about": "“Probing the Open Global Health Chemical Diversity Library for Multistage-Active Starting Points for Next-Generation Antimalarials” (ACS Infect Dis, 2020)", "test": "Toxicity liver stage against HepG2, at 10uM", "format": "cell-based", "set-up": "test concentration 10 uM, cell line HepG2-A16-CD81EGFP", "settings": "human, HepG2-A16-CD81EGFP cells; read-out: INHIBITION", "outline": "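Uninfected HepG2-A16-CD81EGFP cells, 3 × 10^3 per well, 1536-well, plated on prespotted compound at 10 μM final, parasite-free screening media added to match infected plates; puromycin 10 μM positive, DMSO 0.5% negative; run in parallel with 48 h PbLuc assay at 37 °C, 5% CO2; viability by CellTiter-Glo luminescence, normalized to controls.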"}
{"smiles": "CNS(=O)(=O)CC(=O)NC(C)Cc1ccc(Br)cc1", "note": "(stereo unspecified)", "values": [{"measurement": "cytotoxicity at 10 µM", "result": -10.9, "unit": "%"}]}
{"smiles": "CC(Cn1cccn1)NC(=O)NCCCN1CCCCCC1=O", "note": "(stereo unspecified)", "values": [{"measurement": "cytotoxicity at 10 µM", "result": 12.3, "unit": "%"}]}
{"smiles": "Cc1nsc(NC2CCOC3(CCCC3)C2)n1", "note": "(stereo unspecified)", "values": [{"measurement": "cytotoxicity at 10 µM", "result": 8.85, "unit": "%"}]}
{"smiles": "CC1CN(C(=O)NCCn2ccnc2)CCO1", "note": "(stereo unspecified)", "values": [{"measurement": "cytotoxicity at 10 µM", "result": -49.5, "unit": "%"}]}
{"smiles": "Cc1ncccc1NC(=O)C1=NOC2(CCN(Cc3nccs3)C2)C1", "note": "(stereo unspecified)", "values": [{"measurement": "cytotoxicity at 10 µM", "result": 2.11, "unit": "%"}]}
{"smiles": "COc1ccc(-c2cn[nH]c2)cc1CNC1CCCC1", "values": [{"measurement": "cytotoxicity at 10 µM", "result": -45.3, "unit": "%"}]}
{"smiles": "Cc1cc(C)c2c(NCCC34CCCN3CCC4)ncnc2n1", "values": [{"measurement": "cytotoxicity at 10 µM", "result": -2.43, "unit": "%"}]}
{"smiles": "O=C(O)[C@@H]1CN(C2CCCCC2)C[C@H]1C1CC1", "values": [{"measurement": "cytotoxicity at 10 µM", "result": -140, "unit": "%"}]}
{"smiles": "CC(C)Cc1ncc2c(n1)CN(c1cc(NC3CC3)nc(N)n1)C2", "values": [{"measurement": "cytotoxicity at 10 µM", "result": -5.82, "unit": "%"}]}
{"smiles": "CC(C)Nc1cc(N2CCN(Cc3ccccc3)C(CCO)C2)ncn1", "note": "(stereo unspecified)", "values": [{"measurement": "cytotoxicity at 10 µM", "result": 7.9, "unit": "%"}]}
{"smiles": "CN1CCCN(C(=O)c2cnc(Cc3c(Cl)cccc3Cl)nc2O)CC1", "values": [{"measurement": "cytotoxicity at 10 µM", "result": -0.862, "unit": "%"}]}
{"smiles": "O=C(c1ccc(C2CCCN2)s1)N1CCN2CCC1CC2", "note": "(stereo unspecified)", "values": [{"measurement": "cytotoxicity at 10 µM", "result": -8.52, "unit": "%"}]}
{"smiles": "O=C1O[C@@H]2CN(Cc3ccsc3)C[C@@H]2N1Cc1ccccn1", "values": [{"measurement": "cytotoxicity at 10 µM", "result": 9.77, "unit": "%"}]}
{"smiles": "O=C(CO)N1CCC2(CC1)CC(=O)N(Cc1cc(F)cc(F)c1)C2", "values": [{"measurement": "cytotoxicity at 10 µM", "result": 9.92, "unit": "%"}]}
{"smiles": "O=C1CCCCCN1CCc1nc(-c2cccnn2)no1", "values": [{"measurement": "cytotoxicity at 10 µM", "result": -1.75, "unit": "%"}]}
{"smiles": "CCN(C)[C@H]1CN(C(=O)c2cccc(N3CCS(=O)(=O)CC3)c2)C[C@@H]1O", "values": [{"measurement": "cytotoxicity at 10 µM", "result": -5.62, "unit": "%"}]}
{"smiles": "CCCOC1CCCN(c2nc(COC)nc3c2cnn3C)C1", "note": "(stereo unspecified)", "values": [{"measurement": "cytotoxicity at 10 µM", "result": -1.42, "unit": "%"}]}
{"smiles": "CCCN1CCN(c2ccc(-c3nc(C)no3)cn2)CC1", "values": [{"measurement": "cytotoxicity at 10 µM", "result": 8.95, "unit": "%"}]}
{"smiles": "O=C(CCN1CCCO1)N1CC[C@@H](c2ccc3ccccc3c2)[C@H](O)C1", "values": [{"measurement": "cytotoxicity at 10 µM", "result": -1.04, "unit": "%"}]}
{"smiles": "Cc1nc(CN(Cc2cccnc2)Cc2ccsc2)c[nH]1", "values": [{"measurement": "cytotoxicity at 10 µM", "result": 0.935, "unit": "%"}]}
{"smiles": "CC1CCCN1Cc1ccccc1-c1nc(C(C)(C)C)cc(=O)[nH]1", "note": "(stereo unspecified)", "values": [{"measurement": "cytotoxicity at 10 µM", "result": 11.4, "unit": "%"}]}
{"smiles": "CC(C)n1ccnc1CN1CCOC(CCc2ccccc2)C1", "note": "(stereo unspecified)", "values": [{"measurement": "cytotoxicity at 10 µM", "result": -132, "unit": "%"}]}
{"smiles": "CCCc1nc(CNC(=O)Cc2csc(C)n2)cs1", "values": [{"measurement": "cytotoxicity at 10 µM", "result": -10.6, "unit": "%"}]}
{"smiles": "Cc1noc(C)c1CCC(=O)N1CCN(CCn2cncn2)CC1", "values": [{"measurement": "cytotoxicity at 10 µM", "result": 5.03, "unit": "%"}]}
{"smiles": "Cc1ncsc1CCC(=O)NCc1cc2n(n1)CCN(C(=O)N(C)C)C2", "values": [{"measurement": "cytotoxicity at 10 µM", "result": 15.3, "unit": "%"}]}
{"smiles": "Cc1ccc(C(=O)NCCSCc2cccs2)cn1", "values": [{"measurement": "cytotoxicity at 10 µM", "result": -3.95, "unit": "%"}]}
{"smiles": "CCOc1ccc(C2CCCN2C(=O)NCCn2ccnc2)cc1", "note": "(stereo unspecified)", "values": [{"measurement": "cytotoxicity at 10 µM", "result": 0.632, "unit": "%"}]}
{"smiles": "CCc1ccc(C(=O)N2CCC(c3nncn3CC)CC2)s1", "values": [{"measurement": "cytotoxicity at 10 µM", "result": -15.4, "unit": "%"}]}
{"smiles": "Cc1nn(C)c(N2CCOCC2)c1CNC1CCC(O)CC1", "note": "(stereo unspecified)", "values": [{"measurement": "cytotoxicity at 10 µM", "result": -13.2, "unit": "%"}]}
{"smiles": "Cc1cc(CN2CCN(CC(O)c3ccc(Cl)cc3)CC2)no1", "note": "(stereo unspecified)", "values": [{"measurement": "cytotoxicity at 10 µM", "result": -7.06, "unit": "%"}]}
{"smiles": "Cc1nn(C)cc1C(=O)N1CCCC(n2cncn2)C1", "note": "(stereo unspecified)", "values": [{"measurement": "cytotoxicity at 10 µM", "result": -3.27, "unit": "%"}]}
{"smiles": "Cc1cc(C)n(CC2CN(CCOc3ccccc3F)CCO2)n1", "note": "(stereo unspecified)", "values": [{"measurement": "cytotoxicity at 10 µM", "result": -6.73, "unit": "%"}]}
{"smiles": "Cc1cnn(CC2CCCCN2C(=O)CC(F)(F)F)c1", "note": "(stereo unspecified)", "values": [{"measurement": "cytotoxicity at 10 µM", "result": -11.5, "unit": "%"}]}
{"smiles": "CC(=O)Nc1nc(C(=O)NCc2ccnc(N3CCCC3)c2)cs1", "values": [{"measurement": "cytotoxicity at 10 µM", "result": -1.94, "unit": "%"}]}
{"smiles": "CN(C)C(=O)Cc1nc(CN2CCn3c(nnc3C3CC3)C2)cs1", "values": [{"measurement": "cytotoxicity at 10 µM", "result": -9.66, "unit": "%"}]}
{"smiles": "Cc1cnn(CC2CCCN2Cc2ncc(-c3ccccc3)o2)c1", "note": "(stereo unspecified)", "values": [{"measurement": "cytotoxicity at 10 µM", "result": -8.4, "unit": "%"}]}
{"smiles": "CC(C)c1csc(C2CCCN(C(=O)Cn3ccccc3=O)C2)n1", "note": "(stereo unspecified)", "values": [{"measurement": "cytotoxicity at 10 µM", "result": -14.4, "unit": "%"}]}
{"smiles": "CS(=O)(=O)NCCCN1CCCC1c1ccccc1", "note": "(stereo unspecified)", "values": [{"measurement": "cytotoxicity at 10 µM", "result": -13.4, "unit": "%"}]}
{"smiles": "Cc1cnn(CC2CCCN2C(=O)c2cc3ccccc3[nH]c2=O)c1", "note": "(stereo unspecified)", "values": [{"measurement": "cytotoxicity at 10 µM", "result": 2.38, "unit": "%"}]}
{"smiles": "CCn1ncc2c1C(COCC1CC1)N(C(=O)c1ccncn1)CC2", "note": "(stereo unspecified)", "values": [{"measurement": "cytotoxicity at 10 µM", "result": -147, "unit": "%"}]}
{"smiles": "COc1ccc(N2CCCC3(C2)CN(c2cccnc2)CCO3)cc1", "note": "(stereo unspecified)", "values": [{"measurement": "cytotoxicity at 10 µM", "result": 6.59, "unit": "%"}]}
{"smiles": "Cc1ccc(CN2CCc3[nH]nc(C(=O)N(C)C)c3C2)s1", "values": [{"measurement": "cytotoxicity at 10 µM", "result": -7.55, "unit": "%"}]}
{"smiles": "CC(C)CN1CCS(=O)(=O)[C@@H]2CCN(S(=O)(=O)c3ccccc3)CC[C@@H]21", "values": [{"measurement": "cytotoxicity at 10 µM", "result": 3.62, "unit": "%"}]}
{"smiles": "Cc1ncnc2c1CCN(Cc1nccs1)CC2", "values": [{"measurement": "cytotoxicity at 10 µM", "result": 9.91, "unit": "%"}]}
{"smiles": "Cn1nc(COCC2CC2)c2c1CN(C(=O)c1ccno1)CC2", "values": [{"measurement": "cytotoxicity at 10 µM", "result": -5.91, "unit": "%"}]}
{"smiles": "Fc1ccc(CN2CCc3ncnc(C4CCOC4)c3CC2)cc1", "note": "(stereo unspecified)", "values": [{"measurement": "cytotoxicity at 10 µM", "result": 12.3, "unit": "%"}]}
{"smiles": "CN1CCn2c(-c3cccc(F)c3)cnc2C12CCN(CC1CC1)CC2", "values": [{"measurement": "cytotoxicity at 10 µM", "result": 8.13, "unit": "%"}]}
{"smiles": "CC(C)N(C)C[C@H]1C[C@@H]2CN(Cc3ccco3)C[C@@H]2O1", "values": [{"measurement": "cytotoxicity at 10 µM", "result": -4.22, "unit": "%"}]}
{"smiles": "CNC(=O)CN1CCO[C@H]2CN(CC3CCOC3)C[C@H]21", "note": "(stereo partly specified)", "values": [{"measurement": "cytotoxicity at 10 µM", "result": 7.64, "unit": "%"}]}
{"smiles": "Cn1ccnc1CN1CCC2(CC1)CCN(c1cncnc1)C2=O", "values": [{"measurement": "cytotoxicity at 10 µM", "result": -65, "unit": "%"}]}
{"smiles": "COCCN1CCC2(CCCN(Cc3ccoc3)C2)C1=O", "note": "(stereo unspecified)", "values": [{"measurement": "cytotoxicity at 10 µM", "result": 0.582, "unit": "%"}]}
{"smiles": "CC1=N[C@@]2(CC[C@@H]3CN(Cc4ccc(C)cc4)C[C@@H]32)C(=O)N1CC1CC1", "values": [{"measurement": "cytotoxicity at 10 µM", "result": 1.7, "unit": "%"}]}
{"smiles": "Cc1ccc(CN2C[C@@H]3CN(C(=O)c4cccn4C)C[C@@H]3C2)cc1", "values": [{"measurement": "cytotoxicity at 10 µM", "result": -4.25, "unit": "%"}]}
{"smiles": "Cc1ccc(CN2CC[C@H]3[C@H]2CCN3S(=O)(=O)C2CC2)cc1", "values": [{"measurement": "cytotoxicity at 10 µM", "result": 10.2, "unit": "%"}]}
{"smiles": "CC(C)CN1CCCC2(CCN(c3ccc(C#N)cn3)C2)C1", "note": "(stereo unspecified)", "values": [{"measurement": "cytotoxicity at 10 µM", "result": 5.22, "unit": "%"}]}
{"smiles": "CN1[C@@H]2CC[C@H]1CN(C(=O)c1sccc1S(N)(=O)=O)CC2", "values": [{"measurement": "cytotoxicity at 10 µM", "result": 1.95, "unit": "%"}]}
